Test results as given in article PMC3920952 (Cell Death & Disease, 2013).

What was measured:
[1] = Tolerability in xenograft-bearing mice; assay type: in vivo, nu/nu mice; conditions: mice treated for 18 days, 2.0 and 8.0 mg/kg daily i.p.
How it was run: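 HCT116 cells (1×10^6) injected s.c. into the right flank of 7–8-week-old female nu/nu mice. After 1 week, mice were randomized into four groups of eight. Groups received daily i.p. test peptide (2.0 or 8.0 mg/kg) or TAT (1.3 or 5.3 mg/kg) for 18 days. Body weight was monitored. Liver, brain, heart, lung and spleen sections were assessed by H&E staining.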

Jurkat cells [2] = assay: ATP-based cell viability assay
How it was run: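 Jurkat cells (RPMI, 10% FBS, 1.5 mmol/l L-glutamine) seeded in half-surface 96-well plates. Treated overnight/18 h with test peptide, TAT-only peptide or vehicle under low serum (0.5–5% FBS). Single-concentration runs used 15 μM. ATP measured by CellTiter-Glo luminescence and expressed as % of vehicle-treated control. Single-concentration values are mean ± S.D. of four independent experiments.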

Jurkat cells [3] = assay: Trypan blue exclusion assay; assay type: cell-based
How it was run: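 Jurkat cells cultured in 96-well plates and treated with TAT or test peptide overnight (10–15 μM range). In the caspase-inhibitor arm, cells were preincubated 30 min with zVAD-fmk or vehicle, then treated 17 h (TAT 10 μM). Suspended cells were mixed 1:1 with 0.4% Trypan blue, and viable cells were counted on a TC10 automated counter.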

[4] = Particle size by dynamic light scattering; assay type: physicochemical; conditions: PBS pH 7.4, 25 °C
How it was run: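 Test peptide at 60 μM in PBS, pH 7.4, at 25 °C was filtered and degassed, then scanned in a 1-mm path quartz cuvette. 90° light scattering was recorded for 3 min. Particle radius was derived by CONTIN analysis of the DLS data.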

K562 cells = assay: Trypan blue exclusion assay; assay type: cell-based; conditions: 20 μM, 15-min treatment
How it was run: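 K562 cells were exposed to 20 μM test peptide or TAT in medium with 0.5% FBS, either over a time course (minutes) or for 18 h. Cells in suspension were mixed 1:1 with 0.4% Trypan blue. Viable (dye-negative) cells were counted on an automated cell counter. Values are mean ± S.D.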

Jurkat cells [5] = assay: Cell death by propidium iodide staining and flow cytometry; assay type: cell-based; conditions: 15 μM, 18 h, 0.5% FBS; mean of three independent experiments
How it was run: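 Cells seeded at 4×10^5/ml in medium with 0.5% FBS and exposed for 18 h to TAT-fused truncated test peptides (15 μM) or TAT alone. Cells were washed in PBS and resuspended in PI solution (50 μg/ml PI, 0.1% sodium citrate, 0.1% Triton X-100). Flow cytometry gave the sub-G1 fraction. Mean ± S.D. of three independent experiments; two-tailed Student's t-test versus TAT.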

YGRKKRRQRRRREADFFWSLCTADMS [killerFLIP]
tolerability [1]: generally well tolerated
effect on cell viability (relative ATP levels) (Jurkat cells [2]; overnight treatment, various concentrations, low serum (0.5–5% FBS)): concentration-dependent decrease in cell viability
cell death, share of Jurkat cells (Trypan blue exclusion) (Jurkat cells [3]; 10–15 μM, overnight): ~50%

YGRKKRRQRRR [TAT, reference compound]
cells excluding Trypan blue (Jurkat cells [3]; 10 μM TAT, 17 h, no zVAD-fmk): 78%
cell death (Trypan blue exclusion) (Jurkat cells [3]; 10 μM, 17 h): did not induce cell death
Trypan blue-negative cells (Jurkat cells [3]; 20 μM, 15-min treatment): 75.2%
self-assembly into micelles in aqueous solution (DLS) [4]: does not
Trypan blue-negative cells (K562 cells): 83%

FALFCTSW [scrambled killerFLIP-E]
relative ATP levels compared with vehicle-treated cells (Jurkat cells [2]; 18 h, comparison with scrambled variant (Figure 4c), concentration not given): 12.7%

CTADMS [killerFLIP-C]
cell death (PI staining) (Jurkat cells [5]): 14.6%

B1: HGS-ETR2: agonistic anti-TRAIL-R2 antibody used as a positive control for apoptotic cell death (antibody, chains of the INN, looked up, V domains shown)
VH: EVQLVQSGGGVERPGGSLRLSCAASGFTFDDYGMSWVRQAPGKGLEWVSGINWNGGSTGYADSVKGRVTISRDNAKNSLYLQMNSLRAEDTAVYYCAKILGAGRGWYFDLWGKGTTVTVSS
VL: SSELTQDPAVSVALGQTVRITCQGDSLRSYYASWYQQKPGQAPVLVIYGKNNRPSGIPDRFSGSSSGNTASLTITGAQAEDEADYYCNSRDSSGNHVVFGGGTKLTVL
Trypan blue-negative cells (Jurkat cells [3]; HGS-ETR2 1 μg/ml, 17 h, after 30 min pre-treatment with 20 μM zVAD-fmk): 70%
Trypan blue-negative cells (Jurkat cells [3]; HGS-ETR2 1 μg/ml, 17 h, no zVAD-fmk): 11%
